Calls of active or inactive are those of the source.
Tests used:
Mus musculus [1] = experiment: Anti-obesity activity in C57BL/6 mouse supplemented with high fat diet assessed as decrease in hepatic G6Pc mRNA expression level at 20 mg/kg/day, ip administered for 1 week measured by RT-qPCR assay; assay type: functional, organism-based; details: time 1.0 weeks
Outline: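 Hepatic G6Pc mRNA in male C57BL/6 mice fed HFD for 14 weeks, then ip 20 mg·kg−1·day−1 for 7 days. Liver RNA extracted with Trizol; SYBR Green RT-qPCR.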

Mus musculus [2] = experiment: Inhibition of hepatic lipogenesis in C57BL/6 mouse supplemented with normal chow diet assessed as decrease in FAS protein expression at 20 mg/kg/day, ip administered for 1 week measured by western blot analysis; assay type: functional, organism-based; details: time 1.0 weeks
Outline: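 Normal-chow male C57BL/6 mice, 8 weeks old, were injected ip at 20 mg·kg−1·day−1 daily for 7 days or given vehicle. Liver tissue was homogenized in lysis buffer, and FAS and ChREBP protein were assessed by western blot. n = 5–9.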

Mus musculus [3] = experiment: Inhibition of hepatic lipogenesis in C57BL/6 mouse supplemented with normal chow diet assessed as decrease in total cholesterol level at 20 mg/kg/day, ip administered for 1 week; assay type: functional, organism-based; details: time 1.0 weeks
Outline: (§1)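 Male C57BL/6 mice received ip A-485 at 20 mg·kg−1·day−1 for 7 days, versus vehicle. NCD mice were 8 weeks old. HFD mice had been on high-fat diet for 14 weeks from 5 weeks of age. Liver triglyceride and total cholesterol content was determined. n = 5–9; mean ± SEM.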

Hepatocyte [4] = experiment: Inhibition of glucogenesis in mouse primary hepatocytes stimulated with 100 uM 8-Br-cAMP assessed as effect on PGC1alpha protein expression at 3 uM measured after 12 hrs by western blot analysis; assay type: functional, cell-based
Outline: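 Primary mouse hepatocytes incubated 12 h with 3 μM compound and 100 μM 8-Br-cAMP. Lysates western blotted for FOXO1, C/EBPα or PGC1α. Three independent experiments.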

Hepatocyte [5] = experiment: Inhibition of lipogenesis in mouse primary hepatocytes assessed as decrease in SCD1 mRNA expression at 3 uM in presence of 100 nM insulin and 5 to 25 mM glucose measured after 18 hrs by RT-qPCR assay; assay type: functional, cell-based
Outline: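 Primary hepatocytes isolated from C57BL/6 mice by two-step perfusion. Cells incubated 18 h with 3 μM inhibitor, with 0 or 100 nM insulin and 5 or 25 mM glucose. Transcripts quantified by SYBR Green RT-qPCR after Trizol RNA extraction; proteins by western blot of lysates. Mean ± SEM.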

Mus musculus [6] = experiment: Inhibition of hepatic lipogenesis in C57BL/6 mouse supplemented with high fat diet assessed as decrease in total cholesterol level at 20 mg/kg/day, ip administered for 1 week; assay type: functional, organism-based; details: time 1.0 weeks; outline: as §1
Mus musculus [7] = experiment: Inhibition of lipogenesis in C57BL/6 mouse supplemented with normal chow diet assessed as decrease in ChREBP mRNA expression at 20 mg/kg/day, ip administered for 1 week measured by RT-qPCR assay; assay type: functional, organism-based; details: time 1.0 weeks
Outline: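 Eight-week-old male C57BL/6 mice on normal chow were given 20 mg·kg−1·day−1 ip daily for 7 days or vehicle. Epididymal WAT was collected. Lipogenic, adipogenic and fatty-acid-oxidation transcripts were quantified by Trizol extraction and SYBR Green RT-qPCR. FAS, ACC, PPARγ and C/EBPα protein were assessed by western blot. n = 5–9; mean ± SEM.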

[8] = molecular target: CREB-binding protein/Histone acetyltransferase p300 (Homo sapiens) (UniProt Q09472+Q92793); experiment: Inhibition of CBP/p300 in human HepG2 cells assessed as increase in FOXO1 and COP1 interaction at 3 uM; assay type: cell-based
CREB-binding protein/Histone acetyltransferase p300 (Homo sapiens), sequence (Q09472 whole entry, looked up): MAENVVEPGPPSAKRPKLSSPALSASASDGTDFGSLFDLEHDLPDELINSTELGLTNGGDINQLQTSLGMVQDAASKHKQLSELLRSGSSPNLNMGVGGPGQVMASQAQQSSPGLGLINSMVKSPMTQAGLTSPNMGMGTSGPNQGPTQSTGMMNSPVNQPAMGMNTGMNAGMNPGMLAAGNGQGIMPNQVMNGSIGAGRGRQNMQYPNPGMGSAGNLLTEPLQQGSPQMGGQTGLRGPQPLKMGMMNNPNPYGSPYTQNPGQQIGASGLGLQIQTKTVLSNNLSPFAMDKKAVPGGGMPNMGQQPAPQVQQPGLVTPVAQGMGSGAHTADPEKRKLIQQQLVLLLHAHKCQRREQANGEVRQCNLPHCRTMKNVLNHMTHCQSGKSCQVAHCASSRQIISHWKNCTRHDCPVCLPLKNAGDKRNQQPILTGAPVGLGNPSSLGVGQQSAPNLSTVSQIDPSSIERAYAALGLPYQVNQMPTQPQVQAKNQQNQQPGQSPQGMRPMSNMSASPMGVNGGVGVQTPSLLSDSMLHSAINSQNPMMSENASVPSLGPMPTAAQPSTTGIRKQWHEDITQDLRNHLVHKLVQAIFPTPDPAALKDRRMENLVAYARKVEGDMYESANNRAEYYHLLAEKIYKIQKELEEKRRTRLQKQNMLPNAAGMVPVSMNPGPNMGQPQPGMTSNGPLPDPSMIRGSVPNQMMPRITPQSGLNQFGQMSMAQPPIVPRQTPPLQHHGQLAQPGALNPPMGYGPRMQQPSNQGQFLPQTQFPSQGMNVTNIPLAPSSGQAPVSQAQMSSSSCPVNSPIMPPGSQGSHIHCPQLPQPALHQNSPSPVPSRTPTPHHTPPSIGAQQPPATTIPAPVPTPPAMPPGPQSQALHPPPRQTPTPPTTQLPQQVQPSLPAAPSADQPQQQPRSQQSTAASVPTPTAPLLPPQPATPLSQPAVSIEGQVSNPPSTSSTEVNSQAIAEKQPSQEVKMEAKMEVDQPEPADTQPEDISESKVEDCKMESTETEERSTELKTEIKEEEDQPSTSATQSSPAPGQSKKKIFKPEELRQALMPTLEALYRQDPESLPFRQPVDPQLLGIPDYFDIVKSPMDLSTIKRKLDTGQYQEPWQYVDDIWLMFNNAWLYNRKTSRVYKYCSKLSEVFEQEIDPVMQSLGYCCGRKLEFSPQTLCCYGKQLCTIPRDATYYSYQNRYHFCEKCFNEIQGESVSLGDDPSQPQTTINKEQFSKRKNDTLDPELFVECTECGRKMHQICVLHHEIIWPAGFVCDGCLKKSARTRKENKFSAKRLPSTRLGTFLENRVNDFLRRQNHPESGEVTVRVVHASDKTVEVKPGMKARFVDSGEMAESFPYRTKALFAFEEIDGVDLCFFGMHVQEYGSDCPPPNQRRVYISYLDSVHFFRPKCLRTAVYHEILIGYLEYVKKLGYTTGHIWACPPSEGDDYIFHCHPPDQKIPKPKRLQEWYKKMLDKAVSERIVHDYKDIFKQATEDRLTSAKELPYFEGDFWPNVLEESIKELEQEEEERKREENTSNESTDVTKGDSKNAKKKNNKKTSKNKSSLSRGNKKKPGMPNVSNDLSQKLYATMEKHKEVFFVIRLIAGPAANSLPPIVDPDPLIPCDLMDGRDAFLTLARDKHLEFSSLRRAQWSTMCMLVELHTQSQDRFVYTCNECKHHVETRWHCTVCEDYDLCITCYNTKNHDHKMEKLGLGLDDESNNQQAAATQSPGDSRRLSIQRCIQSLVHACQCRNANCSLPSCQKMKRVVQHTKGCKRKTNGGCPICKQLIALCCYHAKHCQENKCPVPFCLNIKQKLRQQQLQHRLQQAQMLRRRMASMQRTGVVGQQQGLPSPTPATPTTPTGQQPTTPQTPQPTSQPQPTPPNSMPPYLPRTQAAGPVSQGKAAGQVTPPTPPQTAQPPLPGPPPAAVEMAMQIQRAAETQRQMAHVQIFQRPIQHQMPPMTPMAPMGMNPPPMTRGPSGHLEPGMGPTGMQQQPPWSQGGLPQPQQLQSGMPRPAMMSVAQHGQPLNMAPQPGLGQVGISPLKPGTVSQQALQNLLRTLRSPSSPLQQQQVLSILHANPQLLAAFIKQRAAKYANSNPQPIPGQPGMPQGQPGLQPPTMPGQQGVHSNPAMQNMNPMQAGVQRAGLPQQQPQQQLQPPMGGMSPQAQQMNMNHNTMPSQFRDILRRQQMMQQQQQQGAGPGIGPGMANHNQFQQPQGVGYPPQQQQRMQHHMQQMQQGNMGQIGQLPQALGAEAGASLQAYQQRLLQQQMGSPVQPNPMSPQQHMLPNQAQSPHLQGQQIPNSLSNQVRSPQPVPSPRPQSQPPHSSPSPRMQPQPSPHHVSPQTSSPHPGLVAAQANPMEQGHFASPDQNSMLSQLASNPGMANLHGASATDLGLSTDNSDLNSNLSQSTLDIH
CREB-binding protein/Histone acetyltransferase p300 (Homo sapiens), sequence (Q92793 whole entry, looked up): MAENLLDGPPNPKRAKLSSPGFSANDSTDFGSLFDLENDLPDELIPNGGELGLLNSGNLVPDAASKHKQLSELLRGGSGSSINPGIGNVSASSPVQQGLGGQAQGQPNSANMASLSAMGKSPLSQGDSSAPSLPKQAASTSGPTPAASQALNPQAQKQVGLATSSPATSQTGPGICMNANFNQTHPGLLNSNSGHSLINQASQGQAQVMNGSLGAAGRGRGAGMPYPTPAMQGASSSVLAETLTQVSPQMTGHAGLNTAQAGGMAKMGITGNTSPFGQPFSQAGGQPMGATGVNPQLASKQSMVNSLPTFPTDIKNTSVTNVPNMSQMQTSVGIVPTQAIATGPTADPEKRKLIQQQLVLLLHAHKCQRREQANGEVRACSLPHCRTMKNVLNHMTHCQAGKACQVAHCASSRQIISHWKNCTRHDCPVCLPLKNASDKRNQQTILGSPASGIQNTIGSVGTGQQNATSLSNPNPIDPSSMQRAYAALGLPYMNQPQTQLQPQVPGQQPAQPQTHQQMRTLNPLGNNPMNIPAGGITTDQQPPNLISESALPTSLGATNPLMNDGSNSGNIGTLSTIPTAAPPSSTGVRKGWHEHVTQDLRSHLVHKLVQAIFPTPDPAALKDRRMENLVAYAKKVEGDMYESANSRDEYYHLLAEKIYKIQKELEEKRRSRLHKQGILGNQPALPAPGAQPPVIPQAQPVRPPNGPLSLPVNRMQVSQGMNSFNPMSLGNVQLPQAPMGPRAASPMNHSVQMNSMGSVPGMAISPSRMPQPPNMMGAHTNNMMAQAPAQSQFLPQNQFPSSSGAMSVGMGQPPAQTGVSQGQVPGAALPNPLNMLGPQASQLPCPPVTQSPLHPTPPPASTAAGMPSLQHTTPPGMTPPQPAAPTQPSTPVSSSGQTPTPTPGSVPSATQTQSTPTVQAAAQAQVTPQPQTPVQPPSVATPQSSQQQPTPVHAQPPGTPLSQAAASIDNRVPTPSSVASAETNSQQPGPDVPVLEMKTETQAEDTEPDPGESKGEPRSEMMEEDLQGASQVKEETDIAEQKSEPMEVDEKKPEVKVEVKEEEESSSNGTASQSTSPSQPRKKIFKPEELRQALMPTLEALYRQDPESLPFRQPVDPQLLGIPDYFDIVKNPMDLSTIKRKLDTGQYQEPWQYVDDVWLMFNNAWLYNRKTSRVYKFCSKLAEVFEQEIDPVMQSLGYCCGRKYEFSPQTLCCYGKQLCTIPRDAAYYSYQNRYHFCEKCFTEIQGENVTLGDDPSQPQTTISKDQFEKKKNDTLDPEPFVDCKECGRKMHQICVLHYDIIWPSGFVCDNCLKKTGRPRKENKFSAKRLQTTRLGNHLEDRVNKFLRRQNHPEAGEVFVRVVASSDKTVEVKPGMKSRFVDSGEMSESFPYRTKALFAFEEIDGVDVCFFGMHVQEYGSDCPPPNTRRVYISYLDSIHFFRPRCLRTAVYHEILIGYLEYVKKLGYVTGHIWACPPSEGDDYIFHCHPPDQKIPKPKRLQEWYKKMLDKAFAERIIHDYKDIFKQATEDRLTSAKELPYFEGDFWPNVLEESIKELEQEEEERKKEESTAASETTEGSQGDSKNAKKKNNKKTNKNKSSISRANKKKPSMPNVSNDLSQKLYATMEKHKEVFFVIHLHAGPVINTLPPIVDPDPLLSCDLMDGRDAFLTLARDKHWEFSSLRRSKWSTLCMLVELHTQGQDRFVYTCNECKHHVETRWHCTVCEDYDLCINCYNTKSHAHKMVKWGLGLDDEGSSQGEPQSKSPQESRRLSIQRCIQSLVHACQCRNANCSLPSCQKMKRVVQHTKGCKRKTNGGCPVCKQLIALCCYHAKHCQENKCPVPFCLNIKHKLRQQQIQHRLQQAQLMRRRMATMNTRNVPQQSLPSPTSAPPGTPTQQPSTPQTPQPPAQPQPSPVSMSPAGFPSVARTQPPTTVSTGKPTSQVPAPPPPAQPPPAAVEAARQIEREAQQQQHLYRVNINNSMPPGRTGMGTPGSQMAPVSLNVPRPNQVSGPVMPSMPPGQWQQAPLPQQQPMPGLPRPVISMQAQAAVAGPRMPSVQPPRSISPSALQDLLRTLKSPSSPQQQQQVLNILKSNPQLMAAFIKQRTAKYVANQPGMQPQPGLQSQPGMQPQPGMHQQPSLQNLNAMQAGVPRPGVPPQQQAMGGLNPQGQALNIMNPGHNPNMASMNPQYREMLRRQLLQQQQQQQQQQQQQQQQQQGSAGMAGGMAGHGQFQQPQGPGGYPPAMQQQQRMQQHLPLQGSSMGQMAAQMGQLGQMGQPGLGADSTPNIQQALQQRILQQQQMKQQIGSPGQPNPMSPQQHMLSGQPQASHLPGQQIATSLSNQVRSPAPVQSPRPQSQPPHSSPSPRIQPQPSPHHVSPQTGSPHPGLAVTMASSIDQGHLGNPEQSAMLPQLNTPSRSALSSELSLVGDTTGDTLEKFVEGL
Outline: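 HepG2 cells treated with 3 μM compound. FOXO1–COP1 interaction assessed by immunoprecipitation: lysate with antibody 2 h, then protein A/G beads overnight at 4 °C, followed by western blot.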

Mus musculus [9] = experiment: Inhibition of lipogenesis in C57BL/6 mouse supplemented with high-fat diet assessed as decrease in C/EBPalpha protein expression at 20 mg/kg/day, ip administered for 1 week measured measured by western blot analysis; assay type: functional, organism-based; details: time 1.0 weeks
Outline: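 Male C57BL/6 mice were fed high-fat diet for 14 weeks from 5 weeks of age, then injected ip with 20 mg·kg−1·day−1 for 7 days or given vehicle. Epididymal and inguinal WAT were weighed, examined by H&E, and analysed. Transcripts were measured by Trizol/SYBR Green RT-qPCR; proteins by western blot. n = 5–9; mean ± SEM.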

Mus musculus [10] = experiment: Inhibition of hepatic lipogenesis in C57BL/6 mouse supplemented with normal chow diet assessed as effect on CPT1alpha mRNA expression at 20 mg/kg/day, ip administered for 1 week measured by RT-qPCR assay; assay type: functional, organism-based; details: time 1.0 weeks
Outline: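 Normal-chow male C57BL/6 mice, 8 weeks old, were injected ip at 20 mg·kg−1·day−1 daily for 7 days or given vehicle. Liver RNA was extracted with Trizol, and fatty-acid-oxidation gene transcripts were quantified by SYBR Green RT-qPCR. n = 5–9; mean ± SEM.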

Mus musculus [11] = experiment: Anti-obesity activity in C57BL/6 mouse supplemented with high fat diet assessed as effect on random blood glucose at 20 mg/kg/day, ip administered for 1 week; assay type: functional, organism-based; details: time 1.0 weeks
Outline: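 Male C57BL/6 mice fed high-fat diet for 14 weeks from 5 weeks of age, then ip 20 mg·kg−1·day−1 for 7 days. Body weight, EchoMRI lean/fat mass, and random or 16 h-fasted blood glucose recorded, as the line states.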

CNC(=O)Nc1ccc2c(c1)CCS21OC(=O)N(CC(=O)N(Cc2ccc(F)cc2)[C@@H](C)C(F)(F)F)C1=O (stereo partly specified)
inactive: inhibition (Hepatocyte [4]) | inhibition (Mus musculus [10]) | Activity (Mus musculus [11])
active: Activity (Mus musculus [1]) | inhibition (Mus musculus [2]) | inhibition (Mus musculus [3]) | inhibition (Hepatocyte [5]) | inhibition (Mus musculus [6]) | inhibition (Mus musculus [7]) | inhibition [8] | inhibition (Mus musculus [9])

From ChEMBL document CHEMBL5674890, “Selective inhibition of CBP/p300 HAT by A-485 results in suppression of lipogenesis and hepatic gluconeogenesis” (Cell Death Dis, 2020)
